A selection: hits, their analogues and other compounds. The true share with any hit is near 1.7%.
Dynein cargo inh: blocks dynein driven cargo transport along microtubules; 3617.4 mouse cells, GR-EGFP nuclear translocation imaging; test concentration mostly 20 µM; stimulated with dexamethasone, 1 µM; hits give low values; z-score, hits read low; hit rate 0.47% among 220,000;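 active = plate z-score of nuclear minus cytoplasmic receptor signal below a set negative limit, without overly bright fluorescence or cell loss, cut at about -3.5 in these data, passing the limit was not always enough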;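 also: z-score of nuclear minus cytoplasmic ring GR-EGFP intensity difference per well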
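Schedule: 48 h induction, then 1 h compound, then 30 min agonist, 37 °C. Buffer or medium: tetracycline-free induction medium containing charcoal-stripped FBS. Reagent: 1.0 µM final dexamethasone stimulus. Evaluation: nuclear versus cytoplasmic GR-EGFP signal, averaged per well. Signal: high-content fluorescence imaging after fixation.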
EP2 mod: modulates human prostaglandin E2 receptor EP2 signaling | AID 940 | hit rate 0.83% among 260,000 | EP2-expressing cells, cAMP HTRF FRET, PGE2 co-stimulation | induction, % at 25 µM;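 active = compounds whose cAMP rise, as percent of the full-agonist control response, exceeds 60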;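 also: rat C6 glioma line stably carrying human EP2 under a CMV promoter; the protocol text gives 20 µM as final concentration; 100% = response of wells given 1 µM PGE2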
Target sequence (P43116 whole entry, looked up): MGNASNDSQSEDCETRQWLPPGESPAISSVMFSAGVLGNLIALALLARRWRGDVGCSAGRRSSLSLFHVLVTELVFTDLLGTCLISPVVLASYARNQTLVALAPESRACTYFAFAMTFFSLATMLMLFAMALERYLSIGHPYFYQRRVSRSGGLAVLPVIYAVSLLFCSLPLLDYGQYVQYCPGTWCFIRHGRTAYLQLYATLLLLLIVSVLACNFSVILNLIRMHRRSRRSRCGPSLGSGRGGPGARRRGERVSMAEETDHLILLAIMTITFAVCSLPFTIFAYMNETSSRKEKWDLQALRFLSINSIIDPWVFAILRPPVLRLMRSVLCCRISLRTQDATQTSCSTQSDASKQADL
Hsp70 act: transcriptional activators of Hsp70; HeLa Hsp70 promoter luciferase reporter, luminescence; scaled: vehicle 0, proteasome-inhibitor control 100%; activation, % at 10 µM; hit rate 0.04% among 200,000; AID 1203;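 active = activation above the mean across all tested compounds plus 3 SD, cutoff set per campaign, cut at about 5.5% in these data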;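 also: 100% = MG132 at 30 µM as the positive control and 0% = DMSO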
PGE2 EP2 inh: blocks the human prostaglandin E2 receptor EP2 | P43116 | C6 glioma cells expressing human EP2, cAMP TR-FRET; cells stimulated with saturating PGE2 | inhibition, % at 25 µM | hit rate 0.52% among 260,000;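 active = percent inhibition above 40 after rounding to a whole number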;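 also: rat C6 glioma host cells with rolipram phosphodiesterase inhibitor present; the protocol text gives 20 µM as final concentration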
Dynein confirm: dynein cargo transport inhibition, confirmation | shares compounds with Dynein cargo inh | 3617.4 GR-EGFP nuclear translocation imaging, dexamethasone-induced | calls only at 20 µM | hit rate 69% among 1,000;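 active = inhibition of receptor movement into the nucleus at or above a set limit in both runs, with normal cell brightness and cell count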;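 also: dexamethasone at 1 µM final in well for 30 min; nuclear minus cytoplasmic GR-EGFP mean intensity difference in channel 2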
The depositor's hits bear a star; i = inactive; · = not tested or not shown; + = active, no number.

SMILES	Dynein cargo inh	EP2 mod	Hsp70 act	PGE2 EP2 inh	Dynein confirm
O=C(/C=C/c1cccnc1)/C=C/c1cccnc1	-6.4*	-68	·	36	+
O=c1c(Cl)c(Cl)cnn1Cc1nnc(-c2ccc(Cl)cc2)o1	-4.8*	-43	3	15	+
CCCCc1n[nH]c(=S)n1Cc1ccccc1	0.27	19	0	11	·
CCCN1C(=O)/C(=C\c2ccncc2)SC1=Nc1ccccc1	-4.4*	55	0	4	i
Cc1ccc(Cn2cc(/C=N/Nc3ccc([N+](=O)[O-])cn3)c3ccccc32)cc1	-4.6	1	0	10	+
COCCn1c(SCC(=O)c2ccc(C)cc2)nnc1C(C)C	·	-7	·	11	·
Cc1cc2cc(C)c3nnc(SCc4cccnc4)n3c2cc1C	·	7	·	10	·
CC1CC(C)CN(C(=O)CNCc2ccco2)C1 (configuration not stated)	·	6	·	8	·
CCOc1ccc(CN(C)C(=O)CCl)cc1	-5.6*	-14	0	2	+
Cc1ccc(S(=O)(=O)NC2OC(=O)C(Cl)=C2Cl)cc1 (configuration not stated)	-3.6*	2	0	5	i
Cc1nn(C)c(C)c1NC(=O)Cn1nc(C)c2cccn2c1=O	·	-8	·	2	·
COc1cc(/C=C/C2=CCN(C)CC2)ccc1OCC(=O)Nc1cccc(Cl)c1	·	-78	·	9	·
CCOC(=O)c1ccc(S(=O)(=O)N2C(C)CCCC2C)cc1 (configuration not stated)	·	34	·	18	·
COc1ccc(CNC(=O)CSc2nc3cc4c(cc3cc2C)CCC4)cc1	·	23	·	21	·
N=c1oc2c3c4c(cc2cc1C(=O)Nc1ccccc1)CCCN4CCC3	-4.6*	14	0	10	+
CCCN1C/C(=C/c2ccc3c(c2)OCO3)C(=O)/C(=C/c2ccc3c(c2)OCO3)C1	-4.6*	38	-1	9	+
COc1ccc(C(=O)/C=C/C(=O)N(CC(=O)NC2CCCCC2)Cc2ccccc2)c(O)c1	-4.6*	-80	0	19	+
CCOC(=O)C1=C(CSc2nc(-c3ccncc3)ccc2C#N)OC(N)=C(C#N)C1c1ccc(OC)cc1 (configuration not stated)	-5.8	-8	0	18	i
O=c1n(CN2CCN(C3CCCCC3)CC2)nc2c3ccccc3ncn12	·	-51	·	10	·
CCC(C(=O)O)N1C(=O)/C(=C/C(C)=C/c2ccccc2)SC1=S (configuration not stated)	1	25	·	10	·
CC(=O)c1sc2nc(-c3cccs3)cc(C(F)(F)F)c2c1N	-4.3	33	0	24	+
NC(=O)c1sc2nc(N3CCOCC3)c3c(c2c1N)CCCC3	-0.25	26	0	22	·
O=C(/C=C/NNC(=O)c1ccccc1)c1ccc(Br)cc1	-3	-15	0	18	·
Cc1[nH]c2ccccc2c(=O)c1C(=O)/C=C/c1ccccc1	-6*	-23	·	9	+
Cc1sc(NC(=O)CN(C(=O)C2CC2)C2CCCC2)c(C(N)=O)c1C	·	14	·	14	·
SMILES	Dynein cargo inh	EP2 mod	Hsp70 act	PGE2 EP2 inh	Dynein confirm
CC[C@@H](Cn1nc(-c2cccs2)ccc1=O)NC(=O)CN1Cc2ccccc2C1=O	·	23	·	8	·
O=C(/C=C/c1ccc(Cl)cc1)c1cccnc1	-5.1*	9	0	25	+
CC(=O)n1cc(N(C(=O)CCl)c2ccc(C)cc2)c2ccccc21	-6*	9	·	12	+
C=C1C([C@]2(C)C(CC(=O)OC)[C@@](C)(COC(C)=O)OC(=O)C[C@@H]2OC(C)=O)[C@@H](OC=O)[C@H](OC(=O)C(O)C(C)CC)[C@@]2(C)[C@H](c3ccoc3)CC(=O)C12O (some centres not stated)	·	11	·	11	·
CC(C)C(=O)N1CCN(c2ccccc2NC(=O)c2ccc(C#N)cc2F)CC1	0.3	26	0	5	·
O=C(CN1CCC(O)(c2ccccn2)CC1)Nc1ccccc1-c1ccccc1	·	-9	·	·	·
Cc1ccc(C)c(S(=O)(=O)Nc2ccc(O)c(Sc3ncn[nH]3)c2)c1	0.87	-10	·	5	·
CCOC(=O)c1nn(-c2ccccc2)c(C(=O)OCC)c1N	-0.64	-9	0	6	·

Screening data: PubChem BioAssay, several laboratories
